Experimental data taken from ChEMBL document CHEMBL3745677, “Discovery of 6-(4-{[5-Cyclopropyl-3-(2,6-dichlorophenyl)isoxazol-4-yl]methoxy}piperidin-1-yl)-1-methyl-1H-indole-3-carboxylic Acid: A Novel FXR Agonist for the Treatment of Dyslipidemia” (J Med Chem, 2015).

Experiments:
Rattus norvegicus = assay: Antidyslipidemic activity in ZDF rat assessed as HDL level at 10 mg/kg cotreated with 0.3 mg/kg rosiglitazone for 9 days by FPLC analysis (reference value: 48.3 mg/dL); type: functional, Zucker
[1] = Clearance in Sprague-Dawley rat at 1 mg/kg, iv by LC-MS/MS analysis; type: ADME, organism-based; settings: in vivo
Method in brief: (§1)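 Sprague Dawley rats, Beagle dogs and Cynomolgus monkeys were dosed IV at 1 mg/kg (rat, dog) or 0.91 mpk (monkey) in 5% Solutol/5% EtOH in saline. Oral/nasogastric dosing was 3 mpk in 1.0% CMC/0.25% PS80/0.05% antifoam in purified water. Samples were processed to plasma and analysed by LC-MS/MS; values are mean ± SD, N=2-3.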

[2] = Volume of distribution at steady state in Sprague-Dawley rat at 1 mg/kg, iv by LC-MS/MS analysis; type: ADME, organism-based; settings: in vivo, read-out: Vdss
Method in brief: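 Intravenous dose given in 5% Solutol / 5% EtOH in saline (1 mg/kg rat and dog, 0.91 mpk monkey). Plasma samples collected and analyzed by LC-MS/MS; parameters reported as mean ± SD, N=2-3.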

Mus musculus [3] = assay: Antidyslipidemic activity in western-diet fed mouse expressing LDL-receptor (-/-) assessed as decrease in triglyceride level at 1 mg/kg qd for a week administered via gavage by FPLC analysis; type: functional; settings: po
Mus musculus [4] = assay: Antidyslipidemic activity in western-diet fed mouse expressing LDL-receptor (-/-) assessed as decrease in triglyceride level at 3 mg/kg qd for a week administered via gavage […]; type: functional; settings: po
Method in brief: (§2)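 Male LDLR null mice, six per group, were gavaged once daily for one week with compound (in situ sodium salt) or vehicle (5% Solutol, 5% EtOH, 1% wt/v CMC) at 5 mL/kg. On day 7 they were bled by cardiac puncture under CO2 anaesthesia. Serum cholesterol and triglycerides were measured enzymatically on a clinical chemistry analyser (mean ± SD, n=6). ED50 was obtained by nonlinear regression.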

Mus musculus [5] = assay: Antidyslipidemic activity in western-diet fed mouse expressing LDL-receptor (-/-) assessed as decrease in triglyceride level at 30 mg/kg qd for a week administered via gavage […]; type: functional; settings: po; method in brief: as §2
Mus musculus [6] = assay: Antidyslipidemic activity in western-diet fed mouse expressing LDL-receptor (-/-) assessed as decrease in triglyceride level administered once daily for a week via gavage […]; type: functional; settings: po; method in brief: as §2
Mus musculus [7] = assay: Antidyslipidemic activity in western-diet fed mouse expressing LDL-receptor (-/-) assessed as decrease in total cholesterol level at 3 mg/kg qd for a week administered via gavage […]; type: functional; settings: po; method in brief: as §2
Mus musculus [8] = assay: Antidyslipidemic activity in western-diet fed mouse expressing LDL-receptor (-/-) assessed as decrease in total cholesterol level at 10 mg/kg qd for a week administered via gavage […]; type: functional; settings: po; method in brief: as §2
Mus musculus [9] = assay: Antidyslipidemic activity in western-diet fed mouse expressing LDL-receptor (-/-) assessed as decrease in low density lipoprotein level at 30 mg/kg qd for a week administered via gavage by FPLC analysis; type: functional; settings: po
Method in brief: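 LDLR null male mice, six per group, were dosed by gavage once daily for one week (vehicle 5% Solutol, 5% EtOH, 1% wt/v CMC; 5 mL/kg). Serum was collected by cardiac puncture on day 7 under CO2 anaesthesia. Pooled serum from each treatment group was fractionated by FPLC to quantify VLDL and LDL.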

[10] = Cmax in beagle dog at 3 mg/kg, po by LC-MS/MS analysis; type: ADME, organism-based, Canis lupus familiaris; design: dose 3 mg/kg, route oral; settings: in vivo; method in brief: as §1
[11] = AUC (0 to 24 hrs) in beagle dog at 3 mg/kg, po by LC-MS/MS analysis; type: ADME, organism-based, Canis lupus familiaris; design: dose 3 mg/kg, time < 24 hr, route oral; settings: in vivo; method in brief: as §1
[12] = Terminal half life in beagle dog at 3 mg/kg, po by LC-MS/MS analysis; type: ADME, organism-based, Canis lupus familiaris; settings: in vivo, read-out: beta t1/2 (converted)
Method in brief: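 Oral/nasogastric dosing at 3 mpk in 1.0% CMC/0.25% PS80/0.05% antifoam in purified water. Plasma samples collected and analyzed by LC-MS/MS; parameters reported as mean ± SD, N=2-3.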

[13] = Oral bioavailability in cynomolgus monkey at 3 mg/kg by LC-MS/MS analysis; type: ADME, organism-based, Macaca fascicularis; settings: in vivo
Method in brief: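 Bioavailability calculated from a 3 mpk oral/nasogastric dose (1.0% CMC/0.25% PS80/0.05% antifoam in water) against a 0.91 mpk IV dose (5% Solutol/5% EtOH in saline). Plasma analyzed by LC-MS/MS; mean ± SD, N=2-3.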

[14] = Fraction unbound in human plasma; type: ADME, cell-free
Androgen receptor = target: T1, Androgen receptor (Homo sapiens, UniProt P10275); assay: Agonist activity at androgen receptor (unknown origin) expressed in HEK293 cells assessed as transcriptional activation; type: cell-based
T1 sequence (P10275 whole entry): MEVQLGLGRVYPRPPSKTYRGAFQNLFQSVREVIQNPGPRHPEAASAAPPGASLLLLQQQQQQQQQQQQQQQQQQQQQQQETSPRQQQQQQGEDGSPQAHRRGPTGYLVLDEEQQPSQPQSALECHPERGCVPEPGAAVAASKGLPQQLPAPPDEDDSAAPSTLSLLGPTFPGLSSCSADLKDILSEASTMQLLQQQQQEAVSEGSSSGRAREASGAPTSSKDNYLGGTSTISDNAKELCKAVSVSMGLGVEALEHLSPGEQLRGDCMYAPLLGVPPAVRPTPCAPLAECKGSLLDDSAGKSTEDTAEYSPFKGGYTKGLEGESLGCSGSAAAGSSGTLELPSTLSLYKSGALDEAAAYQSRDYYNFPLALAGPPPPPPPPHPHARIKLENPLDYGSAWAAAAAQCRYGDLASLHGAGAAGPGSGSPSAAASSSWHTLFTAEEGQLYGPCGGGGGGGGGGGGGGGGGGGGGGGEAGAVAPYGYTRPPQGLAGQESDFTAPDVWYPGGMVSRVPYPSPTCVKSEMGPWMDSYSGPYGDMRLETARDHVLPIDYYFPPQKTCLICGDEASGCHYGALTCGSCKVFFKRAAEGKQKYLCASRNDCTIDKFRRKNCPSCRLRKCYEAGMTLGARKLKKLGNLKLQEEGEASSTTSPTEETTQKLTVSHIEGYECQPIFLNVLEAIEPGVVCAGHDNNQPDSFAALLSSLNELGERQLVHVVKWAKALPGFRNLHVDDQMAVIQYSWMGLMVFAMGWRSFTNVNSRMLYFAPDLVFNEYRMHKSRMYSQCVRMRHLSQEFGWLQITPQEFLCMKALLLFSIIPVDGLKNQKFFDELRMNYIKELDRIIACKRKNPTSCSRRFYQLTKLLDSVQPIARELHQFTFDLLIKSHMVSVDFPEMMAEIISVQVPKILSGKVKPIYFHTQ

Cn1cc(C(=O)O)c2ccc(N3CCC(OCc4c(-c5c(Cl)cccc5Cl)noc4C4CC4)CC3)cc21 [TERN-101]
Activity (Rattus norvegicus): 95 mg/dL
clearance [1]: 30 mL/min/kg
Vd [2]: 1.24 L/kg
inhibition in vivo at 1 mg/kg (Mus musculus [3]): 25%
inhibition in vivo at 3 mg/kg (Mus musculus [4]): 46%
inhibition in vivo at 30 mg/kg (Mus musculus [5]): 83%
ED50 (Mus musculus [6]): 3.4 mg/kg
inhibition in vivo at 3 mg/kg (Mus musculus [7]): 57%
inhibition in vivo at 10 mg/kg (Mus musculus [8]): 80%
inhibition in vivo at 30 mg/kg (Mus musculus [9]): 62%
Cmax [10]: 1240 ng/mL
AUC(0-t) at 24 h [11]: 4690 ng·h/mL
half-life [12]: 7 h
bioavailability [13]: 24%
fraction unbound [14]: 0.032
EC50 (Androgen receptor): > 10 µM
